Test [1] is filed under the species Bos taurus. As to the kind of experiment: Displacement of [3H]colchicine from bovine brain tubulin at 5 uM by scintillation counting. In short, it runs like this: (§1)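 Electrophoretically homogeneous bovine brain tubulin (1.0 µM, 0.1 mg/mL) in a tubulin-stabilizing buffer with 5.0 µM [3H]colchicine and compound at 1.0, 5.0 or 50 µM, final DMSO 5% (v/v). Incubation was 10 min at 37 °C. Reactions were stopped with ice water and filtered through stacked DEAE-cellulose filters. Read-out is % inhibition of colchicine binding.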

A short description of test [2]: Inhibition of bovine brain tubulin by spectrophotometry. Also noted: species or system Bos taurus. A digest of the protocol: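 Assembly of electrophoretically homogeneous bovine brain tubulin at 10 µM (1.0 mg/mL) in 0.8 M monosodium glutamate pH 6.6 with 4% DMSO. Tubulin was preincubated with compound at varying concentrations for 15 min at 30 °C without GTP, chilled, then 0.4 mM GTP was added. After a jump from 0 to 30 °C, turbidity at 350 nm was followed for 20 min.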

The test system of another test is MCF7. As to the kind of experiment: Antiproliferative activity against human MCF7 cells after 48 hrs by sulforhodamine B assay. The test is classed as functional, cell-based. The note with it: MCF7, 48 h. In short, it runs like this:
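MCF-7 cells from the NCI screening program, grown as monolayers in RPMI 1640 with 5% FBS at 37 °C in humidified 5% CO2. Cells were seeded 24 h before compound addition (DMSO, final 1% v/v) at varying concentrations.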

For test [3], the species on record is Bos taurus. Put plainly: Displacement of [3H]colchicine from bovine brain tubulin at 50 uM by scintillation counting. In short, it runs like this:
as §1

Test [4] is filed under the species Bos taurus. As to the kind of experiment: Displacement of [3H]colchicine from bovine brain tubulin at 1 uM by scintillation counting.
In the next test the test system is HL-60. Put plainly: Cytotoxicity against human HL60 cells after 72 hrs by MTT assay. The test is classed as functional, cell-based. Particulars: HL-60, 72 h. In short, it runs like this:
(§2)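 Four human tumour lines (MDA/MB-435, HCT-8, SF-295, HL-60) were exposed to compound at 0.0009–5 µg/mL for 72 h. Growth was quantified by living-cell reduction of MTT to blue formazan.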

The next test concerns SF-295. Put plainly: Cytotoxicity against human SF295 cells after 72 hrs by MTT assay. The note with it: SF-295, 72 h. The test is classed as functional, cell-based. A digest of the protocol: as §2
The subject of the next test is MDA-MB-435. As to the kind of experiment: Cytotoxicity against human MDA-MB-435 cells after 72 hrs by MTT assay. The class given is functional, cell-based. Particulars: MDA-MB-435, 72 h. In short, it runs like this:
as §2

In a further test the test system is HCT-8. Put plainly: Cytotoxicity against human HCT8 cells after 72 hrs by MTT assay. The class given is functional, cell-based. Particulars: HCT-8, 72 h. In short, it runs like this: as §2

For the compound `COc1ccc(Cc2cc(OC)c(OC)c(OC)c2)cc1`, the Activity came to 36% in the test listed under Bos taurus [1] and 83% in the test listed under Bos taurus [3]. The values for the IC50 (in test [2]; in the test on MCF7) were 4000 nM and 130 nM, respectively.
As to `COc1ccc(/C=C/c2cc(OC)c(OC)c(OC)c2)cc1`, the results for the Activity in the test filed under Bos taurus [4] and in the test filed under Bos taurus [1] were 74% and 97%, respectively. For the same compound, the IC50 in test [2] is 1100 nM; with MCF7, 4.8 nM.
Turning to `COc1ccc(Cc2cc(OC)c(OC)c(OC)c2)cc1O`, the Activity in the test listed under Bos taurus [1] was determined as 44%; in the test listed under Bos taurus [3], 91%. Also, the IC50 was 2900 nM in test [2] and 59 nM in the test on MCF7.
With `COc1ccc([S+]([O-])c2cc(OC)c(OC)c(OC)c2)cc1` (centres undefined), the IC50 was found to be 340 nM in the test with HL-60; 1460 nM in the test on SF-295; 31000 nM in test [2]; 2200 nM with MCF7; 280 nM with MDA-MB-435; 470 nM in the test on HCT-8. The values for the Activity in the test filed under Bos taurus [1] and in the test listed under Bos taurus [3] were 16% and 41%, respectively.
`COc1ccc(/C=C/c2cc(OC)c(OC)c(OC)c2)cc1O` [E-COMBRETASTATIN A-4] came in with an Activity in the test filed under Bos taurus [4] of 85%. In the test on MCF7, this compound displayed an IC50 of 1.4 nM.
As to `COc1ccc(CCc2cc(OC)c(OC)c(OC)c2)cc1O`, the figures for the Activity in the test listed under Bos taurus [4] and in the test filed under Bos taurus [1] were 49% and 67%, respectively. Also, the IC50 in [2] was 1600 nM; in the test on MCF7 it was 13 nM.
As for `COc1ccc(CCc2cc(OC)c(OC)c(OC)c2)cc1`, the Activity stood at 50% in the test filed under Bos taurus [1] and 89% in the test filed under Bos taurus [3]. Besides, the IC50 was 2600 nM in [2] and 78 nM in the test with MCF7.
Take `COc1ccc(C(=O)c2cc(OC)c(OC)c(OC)c2)cc1O` [PHENSTATIN]: the Activity in the test filed under Bos taurus [4] stood at 70%; in the test listed under Bos taurus [1], 78%. Also, the IC50 in [2] was 730 nM; in the test with MCF7, 34 nM.
With `COc1ccc(C(=O)c2cc(OC)c(OC)c(OC)c2)cc1`, the Activity was 50% in the test listed under Bos taurus [1] and 95% in the test filed under Bos taurus [3]. In addition, the IC50 in test [2] amounted to 2200 nM; in the test with MCF7, 160 nM.
For `COc1ccc(S(=O)(=O)c2cc(OC)c(OC)c(OC)c2)cc1`, the IC50 in the test with HL-60 is 4750 nM; in the test on SF-295 it was 8100 nM; in [2], more than 40000 nM; in the test on MCF7, 2600 nM; in the test with MDA-MB-435 it was 2320 nM; in the test with HCT-8, 12200 nM. Besides, the Activity amounted to 18% in the test listed under Bos taurus [1] and 53% in the test listed under Bos taurus [3].
Take `COc1ccc(Sc2cc(OC)c(OC)c(OC)c2)cc1`: the values for the Activity in the test listed under Bos taurus [4] and in the test filed under Bos taurus [1] were 56% and 89%, respectively. Further, the IC50 in the test with HL-60 came to 3 nM; in the test on SF-295, 30 nM; in test [2] it was 1200 nM; in the test with MCF7 it was 16 nM; in the test with MDA-MB-435, 3 nM; with HCT-8, 40 nM.

These data come from ChEMBL document CHEMBL1158380 (Eur J Med Chem, 2009).
